From ChEMBL document CHEMBL5724801, “EUbOPEN Chemogenomics Library - Multiplex” (2024)
Several values for one entry are separate records, joined by “and”; a condition that tells them apart may be missing. Identical values can stand only once.

System: Fibroblast
Assay: Multiplex assay against human fibroblast
Type: toxicity, cell-based
Outline: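 Cells were classed with CellPathfinder machine-learning gating, first as Hoechst high-intensity objects or normal cells, then (normal cells) as healthy, pyknosed or fragmented nuclei, and finally (pyknosed cells) as mitotic or apoptotic. Staining of live cells at seeding used Hoechst33342, BioTracker Green Microtubule Cytoskeleton Dye, MitoTracker Red and Annexin V Alexa Fluor 680, with imaging on a CQ1 microscope at 37°C and 5% CO2 after compound addition. Tubulin, mitochondrial-mass and membrane-permeability phenotypes are per cents of healthy-nucleus cells.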

[1] = 12 h, 1 µM, compound concentration 1 uM
[2] = 12 h, 10 µM, compound concentration 10 uM
[3] = 24 h, 1 µM, compound concentration 1 uM
[4] = 24 h, 10 µM, compound concentration 10 uM
[5] = 48 h, 1 µM, compound concentration 1 uM
[6] = 48 h, 10 µM, compound concentration 10 uM

What does the source list for `COc1cc(NC(=O)CCN2CCC(OC(=O)Nc3ccccc3-c3ccccc3)CC2)c(Cl)cc1CNC[C@H](O)c1ccc(O)c2[nH]c(=O)ccc12` [BATEFENTEROL]?
Population Apoptotic (%) [1]: 53% and 37%; Population Fragmented Nuclei (%) [1]: 25%; Population Healthy Nuclei (%) [1]: 58% and 54%; Population Hoechst High Intensity Objects (%) [1]: 2% and 3%; Population Membrane Permeable-Phenotype (%) [1]: 0% and 3%; Population Mitochondria Different-Phenotype (%) [1]: 13% and 7%; Population Mitotic Cells (%) [1]: 46% and 62%; Population Normal (%) [1]: 97% and 96%; Population Pyknosed Nuclei (%) [1]: 15% and 20%; Population Tubulin-Different-Phenotype (%) [1]: 42% and 50%; Total Cell Count [1]: 181 and 124; Population Apoptotic (%) [2]: 46% and 41%; Population Fragmented Nuclei (%) [2]: 24% and 44%; Population Healthy Nuclei (%) [2]: 59% and 41%; Population Hoechst High Intensity Objects (%) [2]: 2%; Population Membrane Permeable-Phenotype (%) [2]: 0% and 1%; Population Mitochondria Different-Phenotype (%) [2]: 22% and 23%; Population Mitotic Cells (%) [2]: 53% and 58%; Population Normal (%) [2]: 97%; Population Pyknosed Nuclei (%) [2]: 16% and 13%; Population Tubulin-Different-Phenotype (%) [2]: 63% and 84%; Total Cell Count [2]: 199 and 128; Population Apoptotic (%) [3]: 55% and 50%; Population Fragmented Nuclei (%) [3]: 21% and 26%; Population Healthy Nuclei (%) [3]: 62% and 59%; Population Hoechst High Intensity Objects (%) [3]: 1% and 2%; Population Membrane Permeable-Phenotype (%) [3]: 0% and 3%; Population Mitochondria Different-Phenotype (%) [3]: 7% and 10%; Population Mitotic Cells (%) [3]: 44% and 50%; Population Normal (%) [3]: 98% and 97%; Population Pyknosed Nuclei (%) [3]: 15% and 14%; Population Tubulin-Different-Phenotype (%) [3]: 39% and 57%; Total Cell Count [3]: 174 and 131; Population Apoptotic (%) [4]: 51% and 81%; Population Fragmented Nuclei (%) [4]: 35% and 46%; Population Healthy Nuclei (%) [4]: 53% and 45%; Population Hoechst High Intensity Objects (%) [4]: 0% and 1%; Population Membrane Permeable-Phenotype (%) [4]: 0% and 1%; Population Mitochondria Different-Phenotype (%) [4]: 34% and 14%; Population Mitotic Cells (%) [4]: 48% and 18%; Population Normal (%) [4]: 99% and 98%; Population Pyknosed Nuclei (%) [4]: 11% and 8%; Population Tubulin-Different-Phenotype (%) [4]: 63% and 80%; Total Cell Count [4]: 247 and 136; Population Apoptotic (%) [5]: 62% and 66%; Population Fragmented Nuclei (%) [5]: 23% and 29%; Population Healthy Nuclei (%) [5]: 54% and 56%; Population Hoechst High Intensity Objects (%) [5]: 3%; Population Membrane Permeable-Phenotype (%) [5]: 0% and 4%; Population Mitochondria Different-Phenotype (%) [5]: 18% and 14%; Population Mitotic Cells (%) [5]: 37% and 33%; Population Normal (%) [5]: 96%; Population Pyknosed Nuclei (%) [5]: 22% and 14%; Population Tubulin-Different-Phenotype (%) [5]: 53% and 70%; Total Cell Count [5]: 185 and 130; Population Apoptotic (%) [6]: 74% and 88%; Population Fragmented Nuclei (%) [6]: 22% and 45%; Population Healthy Nuclei (%) [6]: 54% and 48%; Population Hoechst High Intensity Objects (%) [6]: 1% and 0%; Population Membrane Permeable-Phenotype (%) [6]: 0% and 1%; Population Mitochondria Different-Phenotype (%) [6]: 45% and 15%; Population Mitotic Cells (%) [6]: 25% and 11%; Population Normal (%) [6]: 98% and 99%; Population Tubulin-Different-Phenotype (%) [6]: 77% and 76%; Total Cell Count [6]: 213 and 144

What does the source list for `Cc1cc(NC(=O)NCCN2CCC(O)(Cc3ccccc3)CC2)c2ccccc2n1` [PALOSURAN]?
Population Apoptotic (%) [1]: 37% and 40%; Population Fragmented Nuclei (%) [1]: 10% and 26%; Population Healthy Nuclei (%) [1]: 77% and 44%; Population Hoechst High Intensity Objects (%) [1]: 2% and 9%; Population Membrane Permeable-Phenotype (%) [1]: 3% and 1%; Population Mitotic Cells (%) [1]: 62% and 59%; Population Normal (%) [1]: 97% and 90%; Population Pyknosed Nuclei (%) [1]: 12% and 28%; Population Tubulin-Different-Phenotype (%) [1]: 19% and 46%; Total Cell Count [1]: 133 and 143; Population Apoptotic (%) [2]: 40% and 41%; Population Fragmented Nuclei (%) [2]: 14% and 28%; Population Healthy Nuclei (%) [2]: 69% and 49%; Population Hoechst High Intensity Objects (%) [2]: 1% and 6%; Population Membrane Permeable-Phenotype (%) [2]: 0% and 3%; Population Mitochondria Different-Phenotype (%) [2]: 13% and 3%; Population Mitotic Cells (%) [2]: 59% and 58%; Population Normal (%) [2]: 98% and 93%; Population Pyknosed Nuclei (%) [2]: 15% and 22%; Population Tubulin-Different-Phenotype (%) [2]: 37% and 51%; Total Cell Count [2]: 178 and 113; Population Apoptotic (%) [3]: 53% and 40%; Population Fragmented Nuclei (%) [3]: 15% and 27%; Population Healthy Nuclei (%) [3]: 73% and 50%; Population Hoechst High Intensity Objects (%) [3]: 2% and 6%; Population Mitochondria Different-Phenotype (%) [3]: 0% and 21%; Population Mitotic Cells (%) [3]: 46% and 60%; Population Normal (%) [3]: 97% and 93%; Population Pyknosed Nuclei (%) [3]: 10% and 22%; Total Cell Count [3]: 129 and 119; Population Apoptotic (%) [4]: 42% and 60%; Population Fragmented Nuclei (%) [4]: 14% and 30%; Population Healthy Nuclei (%) [4]: 77% and 47%; Population Hoechst High Intensity Objects (%) [4]: 1% and 3%; Population Membrane Permeable-Phenotype (%) [4]: 0% and 3%; Population Mitochondria Different-Phenotype (%) [4]: 8% and 1%; Population Mitotic Cells (%) [4]: 57% and 40%; Population Normal (%) [4]: 98% and 96%; Population Pyknosed Nuclei (%) [4]: 8% and 22%; Population Tubulin-Different-Phenotype (%) [4]: 37% and 48%; Total Cell Count [4]: 178 and 117; Population Apoptotic (%) [5]: 50% and 61%; Population Fragmented Nuclei (%) [5]: 16% and 42%; Population Healthy Nuclei (%) [5]: 72% and 44%; Population Hoechst High Intensity Objects (%) [5]: 3% and 7%; Population Membrane Permeable-Phenotype (%) [5]: 0% and 14%; Population Mitotic Cells (%) [5]: 50% and 38%; Population Normal (%) [5]: 96% and 92%; Population Pyknosed Nuclei (%) [5]: 11% and 13%; Total Cell Count [5]: 126 and 149; Population Apoptotic (%) [6]: 55% and 61%; Population Fragmented Nuclei (%) [6]: 19% and 38%; Population Healthy Nuclei (%) [6]: 69% and 44%; Population Hoechst High Intensity Objects (%) [6]: 5% and 2%; Population Membrane Permeable-Phenotype (%) [6]: 0% and 2%; Population Mitochondria Different-Phenotype (%) [6]: 10% and 6%; Population Mitotic Cells (%) [6]: 44% and 38%; Population Normal (%) [6]: 94% and 97%; Population Pyknosed Nuclei (%) [6]: 10% and 16%; Population Tubulin-Different-Phenotype (%) [6]: 36% and 61%; Total Cell Count [6]: 186 and 112

With `CCn1c(-c2ccncc2)cc2c1CCNC2=O` as the molecule, how does the “Population Apoptotic (%)” value [1] read?
Its value is 13.79% and 16.67%.

What about the “Population Fragmented Nuclei (%)” value [1] of the same molecule?
Its value is 13.56% and 3.83%.

What about the “Population Healthy Nuclei (%)” value [1] of the same molecule?
The value was 70.06% and 79.78%.

And the “Population Hoechst High Intensity Objects (%)” value [1]?
The value was 0%.

And the “Population Membrane Permeable-Phenotype (%)” value [1]?
The value was 2.42% and 2.74%.

What about the “Population Mitochondria Different-Phenotype (%)” value [1] of the same molecule?
The value was 8.06% and 6.85%.

And the “Population Mitotic Cells (%)” value [1]?
The value was 86.21% and 83.33%.

What about the “Population Normal (%)” value [1] of the same molecule?
The value was 100%.

What about the “Population Pyknosed Nuclei (%)” value [1] of the same molecule?
Its value is 16.38% and 16.39%.

What about the “Population Tubulin-Different-Phenotype (%)” value [1] of the same molecule?
The value was 12.9% and 11.64%.

And the “Total Cell Count” value [1]?
The value was 177 and 183.

And the “Population Healthy Nuclei (%)” value [2]?
The value was 69.44% and 89.58%.

And the “Population Hoechst High Intensity Objects (%)” value [2]?
The value was 0%.

What about the “Population Membrane Permeable-Phenotype (%)” value [2] of the same molecule?
The value was 6.4% and 2.91%.

What about the “Population Mitochondria Different-Phenotype (%)” value [2] of the same molecule?
Its value is 11.2% and 12.79%.

What about the “Population Mitotic Cells (%)” value [2] of the same molecule?
Its value is 88.89% and 60%.

And the “Population Normal (%)” value [2]?
Its value is 100%.

And the “Population Pyknosed Nuclei (%)” value [2]?
The value was 15% and 7.81%.

And the “Population Tubulin-Different-Phenotype (%)” value [2]?
The value was 12% and 12.79%.

And the “Total Cell Count” value [2]?
The value was 180 and 192.

And the “Population Apoptotic (%)” value [3]?
The value was 19.51% and 13.16%.

What about the “Population Healthy Nuclei (%)” value [3] of the same molecule?
The value was 62.05% and 74.05%.

What about the “Population Hoechst High Intensity Objects (%)” value [3] of the same molecule?
Its value is 0%.

What about the “Population Membrane Permeable-Phenotype (%)” value [3] of the same molecule?
The value was 4.96% and 1.46%.

And the “Population Mitochondria Different-Phenotype (%)” value [3]?
Its value is 7.44% and 7.3%.

What about the “Population Mitotic Cells (%)” value [3] of the same molecule?
The value was 80.49% and 86.84%.

And the “Population Normal (%)” value [3]?
The value was 100%.

And the “Population Pyknosed Nuclei (%)” value [3]?
Its value is 21.03% and 20.54%.

What about the “Population Tubulin-Different-Phenotype (%)” value [3] of the same molecule?
Its value is 16.53% and 14.6%.

And the “Total Cell Count” value [3]?
Its value is 195 and 185.

What about the “Population Healthy Nuclei (%)” value [4] of the same molecule?
The value was 70.39% and 84.97%.

What about the “Population Hoechst High Intensity Objects (%)” value [4] of the same molecule?
The value was 0%.

What about the “Population Membrane Permeable-Phenotype (%)” value [4] of the same molecule?
Its value is 7.14% and 3.66%.

What about the “Population Mitochondria Different-Phenotype (%)” value [4] of the same molecule?
Its value is 6.35% and 12.8%.

What about the “Population Mitotic Cells (%)” value [4] of the same molecule?
The value was 92.86% and 57.69%.

And the “Population Normal (%)” value [4]?
The value was 100%.

And the “Population Pyknosed Nuclei (%)” value [4]?
Its value is 15.64% and 13.47%.

What about the “Population Tubulin-Different-Phenotype (%)” value [4] of the same molecule?
Its value is 10.32% and 17.07%.

And the “Total Cell Count” value [4]?
Its value is 179 and 193.

And the “Population Apoptotic (%)” value [5]?
Its value is 33.33%.

And the “Population Fragmented Nuclei (%)” value [5]?
The value was 17.79% and 7.69%.

And the “Population Healthy Nuclei (%)” value [5]?
The value was 75% and 86.54%.

And the “Population Hoechst High Intensity Objects (%)” value [5]?
The value was 0%.

And the “Population Membrane Permeable-Phenotype (%)” value [5]?
Its value is 3.85% and 5%.

And the “Population Mitotic Cells (%)” value [5]?
The value was 66.67%.

And the “Population Normal (%)” value [5]?
The value was 100%.

And the “Population Pyknosed Nuclei (%)” value [5]?
Its value is 7.21% and 5.77%.

What about the “Population Tubulin-Different-Phenotype (%)” value [5] of the same molecule?
The value was 23.08% and 22.22%.

What about the “Total Cell Count” value [5] of the same molecule?
The value was 208.

What about the “Population Apoptotic (%)” value [6] of the same molecule?
The value was 11.76% and 35.14%.

What about the “Population Fragmented Nuclei (%)” value [6] of the same molecule?
Its value is 16.11% and 6.99%.

What about the “Population Healthy Nuclei (%)” value [6] of the same molecule?
Its value is 65% and 73.12%.

And the “Population Hoechst High Intensity Objects (%)” value [6]?
Its value is 0%.

And the “Population Membrane Permeable-Phenotype (%)” value [6]?
Its value is 0% and 11.03%.

And the “Population Mitochondria Different-Phenotype (%)” value [6]?
Its value is 20.51% and 11.76%.

And the “Population Mitotic Cells (%)” value [6]?
The value was 88.24% and 64.86%.

What about the “Population Normal (%)” value [6] of the same molecule?
The value was 100%.

And the “Population Pyknosed Nuclei (%)” value [6]?
Its value is 18.89% and 19.89%.

What about the “Population Tubulin-Different-Phenotype (%)” value [6] of the same molecule?
The value was 6.84% and 18.38%.

And the “Total Cell Count” value [6]?
The value was 180 and 186.
